Calb FLC – C. albicans growth modulation with fluconazole; C. albicans CaCi-2 (fluconazole-resistant clinical isolate) + fluconazole, Alamar Blue growth, 48 h; growth inhibition, % (test concentration not listed); 300,000 tested, 0.57% active; AID 1979;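 active means growth inhibition above about 58% in most replicates, limit read from the data, passing the limit was not always enough; inconclusive means exactly half the replicates above a set limit; inactive means most replicates below a set limit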;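 further: all wells also contain fluconazole at 8 µg/ml as a sub-toxic cotreatment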
ARFGAP1 inhibitor – inhibits rat ARF GTPase activating protein 1; inhibition, % at 16.5 µM; 360,000 tested, 0.26% active; Q62848; AID 651572; Arfgap1-stimulated ARF1 GTP hydrolysis, GDP FP detection;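 active means inhibition above a per-plate limit, mean inhibition of low control wells plus 3 SD, cut at about 25% in these data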
Target sequence (Q62848 1-136 limits assumed): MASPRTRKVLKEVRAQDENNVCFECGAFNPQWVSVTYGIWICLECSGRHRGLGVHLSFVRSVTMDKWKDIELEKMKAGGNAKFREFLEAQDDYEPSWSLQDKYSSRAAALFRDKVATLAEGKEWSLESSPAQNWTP
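Repeats: one replicate per compound; assay system: rat Arfgap1 catalytic domain, aa 1-136; times: enzyme reaction 120 min at 25 °C after 20 min preincubation; detection: FP of antibody-bound GDP Alexa 633 tracer, ex 620/em 688 nm; benchmarks: high control wells lacking Arfgap1, low control full reaction with DMSO; reagent: human ARF1(Δ1-17)-GTP substrate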
ASAP1 GAP inh – ASAP1 ArfGAP inhibition; ASAP1-stimulated ARF1 GTP hydrolysis, GDP FP detection; inhibition, % at 16.5 µM; Q9ULH1; 360,000 tested, 0.19% active; in the data active means inhibition above about 25%
Target sequence (Q9ULH1 325-724 limits assumed): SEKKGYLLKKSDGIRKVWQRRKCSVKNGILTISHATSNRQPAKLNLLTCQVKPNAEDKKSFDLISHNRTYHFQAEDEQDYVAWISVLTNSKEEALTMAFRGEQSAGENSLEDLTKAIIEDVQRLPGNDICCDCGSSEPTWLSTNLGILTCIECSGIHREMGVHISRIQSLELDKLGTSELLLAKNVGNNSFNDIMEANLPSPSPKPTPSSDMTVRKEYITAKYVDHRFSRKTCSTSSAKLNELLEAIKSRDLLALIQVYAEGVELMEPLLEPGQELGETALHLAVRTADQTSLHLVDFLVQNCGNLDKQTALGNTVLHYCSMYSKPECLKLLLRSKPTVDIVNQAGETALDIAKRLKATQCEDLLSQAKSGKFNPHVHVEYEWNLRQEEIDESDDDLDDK
SKKanGAS inh – blocks kanamycin growth of S. pyogenes SKKanGAS strain; BacTiter-Glo, 6 h; inhibition, % at 7.5 µM; 300,000 tested, 1.3% active; AID 1662;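 active means mean replicate score, as percent of positive control median, at least 50; inconclusive means mean below 50 but one replicate at or above 50; inactive means mean and every replicate below 50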;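 further: strain carries kanamycin resistance gene driven by streptokinase promoter and grows in 40 µg/ml kanamycin; loss of luminescence reflects streptokinase promoter inhibition or plain growth inhibition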
HGIII-sPLA2 inh – Blocks human group III sPLA2 activity; 370,000 tested, 0.56% active; QFRET BODIPY PC-A2 liposome hydrolysis, fluorescence; inhibition, % at 12.2 µM;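 active means inhibition above mean plus 3 SD of compounds lying within the high and low control bounds, cut at about 19% in these data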
sPLA2 confirm – human GIII-sPLA2 inhibition, confirmation; shares compounds with HGIII-sPLA2 inh; recombinant hGIII-sPLA2, BODIPY PC-A2 QFRET fluorescence; inhibition, % at 12.2 µM; 2,000 tested, 34% active; AID 743280;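 active means mean inhibition across triplicates above the hit cutoff set in the earlier primary screen, cut at about 19% in these data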
BODIPY interf – counter-screen for HGIII-sPLA2 inhibitors: 535nm fluorescence interference | shares compounds with HGIII-sPLA2 inh | 2,000 tested, 8.5% active | AID 743282 | BODIPY FL product fluorescence interference, QFRET | inhibition, % at 12.2 µM;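 active means average inhibition above the solvent-only control mean plus 3 SD, cut at about 6% in these data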
BODIPY interf DR – 535nm optical interference dose response, HGIII-sPLA2 counter-screen | shares compounds with HGIII-sPLA2 inh | BODIPY FL product fluorescence interference, cell-free | IC50, µM | 240 tested, under 10 active | AID 743455;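 active means IC50 at or below 10 µM; inactive means IC50 above 10 µM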
Each line names hits and unclear results; the compound was inactive in the other large screens (follow-up assays come after a bar, where shown). In the library only some 2.3% were active in any assay of this set; here they are far more common.

NNc1nc2c(F)cc(F)cc2s1	HGIII-sPLA2 inh 20 | sPLA2 confirm 20 | BODIPY interf inactive
Cc1cc(C)c2nc(NNC(=O)c3cc(-c4cccs4)nc4ccccc34)sc2c1	Calb FLC 82, SKKanGAS inh 89, HGIII-sPLA2 inh 37 | sPLA2 confirm 34 | BODIPY interf inactive | BODIPY interf DR inactive
COc1ccc(CNCC#Cc2ccc(C)cc2)c(OC)c1	none (no result: Calb FLC, ARFGAP1 inhibitor, ASAP1 GAP inh, SKKanGAS inh)
CC1(C)CC2C1CCC1(O)CC2(C)CCC1N(O)c1ccc(C(=O)NCCO)cn1 (stereo unspecified)	HGIII-sPLA2 inh 21 (no result: Calb FLC, SKKanGAS inh) | sPLA2 confirm 24 | BODIPY interf inactive
Cc1cccc(C)c1NC(=O)c1cccc2c1-c1ccccc1C2=O	HGIII-sPLA2 inh 21.6 | sPLA2 confirm inactive | BODIPY interf inactive
CN(Cc1ccccc1)C(=O)c1csc([C@@H]2O[C@H](CO)[C@@H](O)[C@H]2O)n1	HGIII-sPLA2 inh 20 (no result: Calb FLC, SKKanGAS inh) | sPLA2 confirm inactive | BODIPY interf inactive
COc1cc(C2C=C(C34CC5CC(CC(C5)C3)C4)NC(=S)N2)cc(OC)c1OC (stereo unspecified)	none
COCc1cc(N2CCNC[C@H]2C)ccc1N1CCN(Cc2ccccc2)[C@H](C)C1	none (no result: Calb FLC, SKKanGAS inh)
COc1ccc(C2CC(=O)Nc3cc(OC)c(OC)cc32)cc1 (stereo unspecified)	HGIII-sPLA2 inh 20.9 (no result: Calb FLC, SKKanGAS inh) | sPLA2 confirm inactive | BODIPY interf inactive
CC(=O)N(C)C1=C(O)c2ccccc2C(=O)C1=O	none
Cn1c(CSCc2ccccc2)n[nH]c1=S	HGIII-sPLA2 inh 32 | sPLA2 confirm inactive | BODIPY interf inactive
O=C(CSc1nc2ccccc2s1)NNC(=S)Nc1ccc(Cl)cc1	HGIII-sPLA2 inh 26 | sPLA2 confirm inactive | BODIPY interf inactive
COc1ccccc1NC(=S)N1CCC(c2nc3cc(C)c(C)cc3[nH]2)CC1	HGIII-sPLA2 inh 21 | sPLA2 confirm inactive | BODIPY interf inactive
C=CCNC(=S)NNC(=O)CSc1nc2ccccc2s1	HGIII-sPLA2 inh 30 | sPLA2 confirm 20 | BODIPY interf inactive
c1ccn(-c2ccc(-c3noc(CCc4ccncc4)n3)cc2)c1	none (no result: Calb FLC, ARFGAP1 inhibitor, ASAP1 GAP inh, SKKanGAS inh)
COCc1nnc(NC(=O)c2ccc(S(=O)(=O)N(C)Cc3ccccc3)cc2)o1	none
CCN(CC)CC(=O)Nc1cc(N(C)C)nc2ccccc12	HGIII-sPLA2 inh 20 | sPLA2 confirm inactive | BODIPY interf inactive
CN(C)c1cccc(C(=O)NNC(=S)NC2CC3CCC2C3)c1 (stereo unspecified)	HGIII-sPLA2 inh 20 | sPLA2 confirm 25 | BODIPY interf inactive
Cn1c(CSCc2ccc(Cl)cc2)n[nH]c1=S	HGIII-sPLA2 inh 20 | sPLA2 confirm inactive | BODIPY interf inactive
COc1ccccc1/C=N/NC(=O)c1c(-c2ccccc2)noc1C	none
Cc1cccc(/C=N\NC(=O)c2ccc(Cl)cc2)c1O	SKKanGAS inh 93, HGIII-sPLA2 inh 37 | sPLA2 confirm 22 | BODIPY interf inactive
N#Cc1ccc(-c2csc(NNC(=O)c3ccc(Br)cc3)n2)cc1	HGIII-sPLA2 inh 46 | sPLA2 confirm 36 | BODIPY interf 11
COC(=O)C1=C(C)N(Cc2ccc(F)cc2)C(=S)NC1c1ccc(F)cc1 (stereo unspecified)	none (no result: Calb FLC, SKKanGAS inh)
Cc1ccccc1CN[C@@H]1CC[C@@]23CCCN2C(=O)CCC[C@H]3C1	none (no result: Calb FLC, ARFGAP1 inhibitor, ASAP1 GAP inh, SKKanGAS inh)
CCNC(=O)C[C@H]1CC[C@H]2[C@@H](COc3ccc(NC(=O)c4ccc5c(c4)OCO5)cc3C(=O)N2C)O1	none (no result: Calb FLC, ARFGAP1 inhibitor, ASAP1 GAP inh, SKKanGAS inh)
Cc1cccc(NC(=O)NNC(=O)c2cc(-c3ccccc3Cl)nc3ccccc23)c1	Calb FLC inconclusive (no result: ARFGAP1 inhibitor, ASAP1 GAP inh, HGIII-sPLA2 inh)
CCOc1cc(C(=O)NC)cc(OCC)c1OCC	HGIII-sPLA2 inh 20 | sPLA2 confirm inactive | BODIPY interf inactive
O=C(NNC(=S)NC(=O)c1ccccc1[N+](=O)[O-])c1ccccc1	HGIII-sPLA2 inh 19 | sPLA2 confirm 24 | BODIPY interf inactive
O=C(NCc1c(F)cccc1F)C1C2C=CC3(CN(Cc4ccccc4)C(=O)C13)O2 (stereo unspecified)	none (no result: Calb FLC, ARFGAP1 inhibitor, ASAP1 GAP inh, SKKanGAS inh)
Cc1cc(=O)[nH]c(SCC(=O)Nc2ccc(F)c(F)c2)n1	none (no result: Calb FLC, ARFGAP1 inhibitor, ASAP1 GAP inh, SKKanGAS inh)
CCC(=O)NC(c1cc(Cl)c2cccnc2c1O)C1CC1 (stereo unspecified)	none (no result: Calb FLC, SKKanGAS inh)
CCC(=O)NC(c1ccc(Cl)cc1Cl)c1ccc2cccnc2c1O (stereo unspecified)	Calb FLC 107, SKKanGAS inh 64, HGIII-sPLA2 inh 33 | sPLA2 confirm 25 | BODIPY interf inactive
CCCC[C@H]1C2CC(OC(=O)Nc3ccccc3C)C(C2)[C@H]2CCCCN21 (stereo partly specified)	none (no result: Calb FLC, ARFGAP1 inhibitor, ASAP1 GAP inh, SKKanGAS inh)
CCCNC(=O)c1ccc2c(=O)c(O)c(-c3ccc(Cl)c([N+](=O)[O-])c3)[nH]c2c1	Calb FLC 114.3, HGIII-sPLA2 inh 19.6 | sPLA2 confirm inactive | BODIPY interf inactive
CC(=O)N1CCN(c2ncnc3sc(-c4ccccc4)cc23)CC1	none
CN(C(=O)[C@H]1O[C@@H](n2cnc3c(=O)[nH]c(N)nc32)[C@H](O)[C@@H]1O)C1CCCCC1	none (no result: Calb FLC, SKKanGAS inh)
FC(F)(F)c1cccc(CC2CN(Cc3ccccc3)Cc3ccccc3N2c2cc(Cl)cc(Cl)c2)c1 (stereo unspecified)	HGIII-sPLA2 inh 27 (no result: Calb FLC, SKKanGAS inh) | sPLA2 confirm inactive | BODIPY interf inactive
O=C(COc1ccc(Cl)cc1Cl)NNC(=S)NCc1ccco1	none
N/C(=N\OC(=O)COc1ccc(Br)cc1)c1ccncc1	Calb FLC inconclusive, HGIII-sPLA2 inh 20 | sPLA2 confirm inactive | BODIPY interf inactive
Cc1cccc(Cl)c1NC(=O)NCCCN1CCOCC1	none (no result: Calb FLC, SKKanGAS inh)
Cc1nn(-c2ccccc2)c(N)c1N=Nc1ccccc1	none
N#C/C(=C\c1ccc(C(=O)O)cc1)c1ccccn1	none
Cc1ccccc1-c1ccc2c(c1)[C@@H]1C[C@H]3[C@@H](CN1CC2)[C@H](C)ON3C	none (no result: Calb FLC, SKKanGAS inh)
Cc1cccc(OCC(=O)Nc2sc3c(c2C#N)CCC3)c1	HGIII-sPLA2 inh 23 | sPLA2 confirm inactive | BODIPY interf inactive
CCn1c(-c2ccc(Cl)cc2)n[nH]c1=S	none
